Source: PubChem BioAssay (several laboratories)
Most compounds without a hit are left out; they make up all but 4.8% or so of the library.
NALP1 inh: blocks the NALP1 inflammasome reconstituted in yeast; S. cerevisiae NALP1/ASC/caspase-1 growth, X-gal OD620, 72 h; inhibition, % at 10 µM; hit rate 0.61% among 280,000; AID 2071; in the data active = inhibition mostly above about 24%, no sharp cut-off; inactive = mostly below about 32%
ATG4B inh: inhibitors of human ATG4B cysteine protease; hit rate 0.51% among 340,000; AID 504462; ATG4B cleavage of LC3-PLA2, NBD-HPC fluorescence, 1 h; Q9Y4P1; inhibition, % at 8.33 µM; in the data active = inhibition above about 40%
Target sequence (Q9Y4P1 whole entry, looked up): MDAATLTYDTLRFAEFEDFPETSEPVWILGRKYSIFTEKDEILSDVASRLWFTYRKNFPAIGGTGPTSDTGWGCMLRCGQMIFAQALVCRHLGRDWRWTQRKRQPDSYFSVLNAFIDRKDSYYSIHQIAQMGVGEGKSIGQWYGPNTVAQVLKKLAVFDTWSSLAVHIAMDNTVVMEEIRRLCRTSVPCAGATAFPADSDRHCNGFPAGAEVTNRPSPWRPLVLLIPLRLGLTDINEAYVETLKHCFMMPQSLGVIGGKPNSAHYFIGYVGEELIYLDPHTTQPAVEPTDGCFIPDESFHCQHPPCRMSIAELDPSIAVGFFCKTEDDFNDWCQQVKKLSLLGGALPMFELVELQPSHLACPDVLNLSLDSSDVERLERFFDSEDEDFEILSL
ALR H2O2 inh: inhibitors of human sulfhydryl oxidase ALR; P55789; inhibition, % (no concentration beside the values); hit rate 3.8% among 290,000; purified ALR, DTT oxidation, H2O2 HRP-luminol luminescence;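 active = mean replicate inhibition above about 79%, with every replicate also reaching it, limit read from the data; inconclusive = only one of the two criteria met; inactive = mean below limit and not every replicate reaching it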
Calb FLC: affects C. albicans growth with fluconazole. hit rate 0.57% among 300,000. C. albicans CaCi-2 + fluconazole, Alamar Blue growth, 48 h. growth inhibition, % (no concentration beside the values);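 active = growth inhibition above about 58% in most replicates, limit read from the data, passing the limit was not always enough; inconclusive = exactly half the replicates above a set limit; inactive = most replicates below a set limit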;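 also: all wells also contain fluconazole at 8 µg/ml as a sub-toxic cotreatment; 0% = median of DMSO wells and 100% = median of geldanamycin control wells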
UCH37 DUB inh: human UCH37 deubiquitinating enzyme inhibition; Q9Y5K5; purified proteasome/UCH37, Ub-AMC cleavage fluorescence; inhibition, % (test concentration not listed); hit rate 0.33% among 330,000; AID 588478;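 active = mean inhibition over replicate wells above about 20%, limit read from the data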;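 also: 0% = compound-free wells with enzyme and 100% = wells lacking proteasome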
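Assay system: Proteasome-bound UCH37. Buffer or medium: pH 7.4 Tris-HCl (50 mM) with ovalbumin, ATP-MgCl2, DTT. Incubation: 30 min preincubation with enzyme, 25 min cleavage at room temperature. Measured by: fluorescence, ex 355 nm, em 460 nm. Read-out basis: percent inhibition. Control set: wells without proteasome as full block, compound-free enzyme plus substrate as uninhibited.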
NALP3 yeast inh: NALP3 inhibition in yeast; hit rate 0.39% among 330,000; Yeast reconstituted NLRP3/ASC/caspase-1, beta-gal luminescence, 24 h; inhibition, % at 10 µM;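 active = inhibition of 50% or more; inactive = inhibition below 50%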;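 also: plate controls were induced DMSO wells for no effect and uninduced yeast grown without galactose for full effect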
An asterisk follows results filed as active; i = inactive; ? = inconclusive; / = no result shown.

SMILES	NALP1 inh	ATG4B inh	ALR H2O2 inh	Calb FLC	UCH37 DUB inh	NALP3 yeast inh
Cc1[nH]c2ccccc2c1/C=C/c1cc[n+](C)cc1	15	-2	/	104*	/	/
COc1ccc(C)cc1NC(=O)C1CCN(S(=O)(=O)c2cccs2)CC1	10	-12	-3	3	3	20
CN(C)c1ccc(/C=C(/NC(=O)c2ccccc2)C(=O)NN=Cc2ccc([N+](=O)[O-])c(O)c2)cc1	/	/	/	/	20*	/
CC(C)(C)C(=O)NC1=NCCS1	11	-16	100*	-6	3	12
O=C(Nc1ccc(F)c(Cl)c1)NC1CC1	13	18	-15	83*	4	9
Oc1ccc(-c2nc3ccccc3s2)c(O)c1	8	15	27	-15	-41	22
Cc1oc(C=NNS(=O)(=O)c2ccccc2)cc1Br	/	/	/	/	6	/
C=CCc1cccc(C=NNC(=O)CCCNc2ccc(C)cc2)c1O	/	/	/	/	2	/
Cc1ccc[n+](-c2nc([O-])sc2/C=N/Nc2ccc([N+](=O)[O-])cc2)c1	/	5	92*	-3	/	22
C=CCn1c(SCC(=O)c2ccc(O)c(O)c2)nnc1-c1cccc(C)c1	/	-13	70	/	7	14
O=C1Nc2ccccc2C1=Nc1cccc([N+](=O)[O-])c1	18	2	4	-29	6	10
O=C(c1ccco1)N1CCN(c2ncnc3sc4c(c23)CCC4)CC1	8	22	-3	-3	0	9
S=c1[nH]c(-c2ccccc2)cn1N=Cc1cccc2ccccc12	/	/	/	/	3	/
COc1ccc(C=NNC(=O)CNS(=O)(=O)c2ccc(C)cc2)cc1	/	/	/	/	0	/
O=c1cc(O)nc(SCc2ccc(Cl)cc2)[nH]1	5	4	98*	10	3	-9
CC1=NNC(=O)C1CCC(=O)NN=Cc1cccc(Cl)c1 (stereo not given)	/	/	/	/	1	/
CC(C)OCCCn1c(-c2ccco2)nc2nc3ccccc3nc21	30	5	98*	-3	i	12
C=CCOc1ccc(C(c2c(O)nc(SC)[nH]c2=O)c2c(O)nc(SC)[nH]c2=O)cc1	/	-2	90*	-3	4	37
O=Cc1c(Sc2ccccc2)nc2ccccn2c1=O	3	-4	98*	26	8	45
COC(=O)c1ccc(NC(=O)Cc2ccc(C)cc2)cc1	35*	-12	-3	3	5	1
COc1ccc(/C=N/NC(=O)c2ccncc2)cc1CN1CCN(c2ccc(F)cc2)CC1	-6	-11	99*	-4	/	9
COc1ccc(NC2CCCN(C(=O)CN3CCOC3=O)C2)cc1 (stereo not given)	3	16	98*	-1	-3	6
CC(=NOC(=O)c1c(-c2c(F)cccc2Cl)noc1C)c1nccs1	/	/	/	/	1	/
CCn1c(CNc2ccc(Cl)cc2)nnc1SCCN1CCCCC1	9	-10	98*	-1	-6	-8
O=C(NN=Cc1ccc(O)cc1)NC12CC3CC(CC(C3)C1)C2	/	/	/	/	3	/
SMILES	NALP1 inh	ATG4B inh	ALR H2O2 inh	Calb FLC	UCH37 DUB inh	NALP3 yeast inh
COC(=O)NN=Cc1cn(CCCOc2ccccc2)c2ccccc12	/	/	/	/	4	/
Cc1nn(Cc2ccccc2)c(C)c1NC(=O)CCCn1nc([N+](=O)[O-])c(Cl)c1C	31	17	-10	-19	1	12
Cc1ccc(S(=O)(=O)NCCc2nnc3ccc(SCC(=O)Nc4nc(C)cs4)nn23)cc1	25	2	98*	4	5	18
COc1ccc(S(=O)(=O)N2CCCCC2)cc1NC(=S)Nc1ccccc1	8	-2	-4	-2	3	18
COc1ccc(OC)c(S(=O)(=O)Nc2ccccc2O)c1	/	1	99*	2	0	22
COc1cc(/C=N\Nc2nc3ccccc3[nH]2)cc(OC)c1OC	6	-1	99*	0	/	1
Cc1ccc(S(=O)(=O)Oc2ccc(C=N/N=C3/NC(=O)C(CC(=O)O)S3)cc2)cc1[N+](=O)[O-] (stereo not given)	/	/	/	/	9	/
O=C(NN=Cc1ccc(F)cc1)c1cc(-c2ccccn2)nc2ccccc12	/	/	/	/	-2	/
CCOc1ccc(OCCCC(=O)N(C)CC(=O)Nc2ccc(N3CCOCC3)cc2)cc1	/	-3	5	-1	0	12
O=C(O)c1cc(-c2ccccc2)nc2nc(N3CCCCC3)sc12	-16	/	80*	6	i	8
COc1ccc(C(C)=NNC(=O)CNC(=O)c2cccnc2)cc1OC	/	/	/	/	3	/
